From the EternaBench riboswitch data

Experiments:
MS2 coat protein [1] = assay: apparent Kd, MS2 coat protein; higher = weaker binding; RNA-MaP array; theophylline 2 mM where present; details: designed as: OFF switch for theophylline
Outline: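 Two titrations, one without ligand and one with constant ligand, were run with SNAP-549-labelled MS2 coat protein from 0.7 or 1.5 nM, doubling to 3 µM. The targets were designs transcribed by stalled E. coli RNA polymerase on Illumina sequencing-chip clusters, in 100 mM Tris-HCl pH 7.5, 80 mM KCl, 4 mM MgCl2, BSA, DTT, yeast tRNA and Tween-20. The apparent Kd is the median of filtered per-cluster binding-curve fits, with green signal normalised to red-channel RNA signal and control-cluster median Fmax.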

MS2 coat protein [2] = assay: apparent Kd, MS2 coat protein; higher = weaker binding; RNA-MaP array
Outline: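 With or without input ligand, designed RNAs transcribed on an Illumina sequencing chip from sequenced DNA templates were incubated at room temperature with fluorescently labeled MS2 coat protein at 1.5 nM to 3 μM. The buffer was Tris-HCl pH 7.5 with KCl, MgCl2, BSA, DTT, tRNA and Tween20, and incubation ran 0.8–1.5 h at the lowest and 10–20 min at the highest concentrations. Apparent Kd is reported as the median of fits to binding curves from individual clusters. Designs measured on fewer than 10 clusters are not included.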

[3] = designed as: OFF switch for flavin mononucleotide, no ligand
[4] = ligand present: flavin mononucleotide, designed as: OFF switch for flavin mononucleotide
[5] = designed as: ON switch for flavin mononucleotide, no ligand
[6] = ligand present: flavin mononucleotide, designed as: ON switch for flavin mononucleotide

CCUAGCACACAUGAUACCAGCGACAUGAGGAUCACCCAUGUACGGCGUGUAUCGCAAGGUUGCCCUUGGCAGCAUGAUAGUGCUG
apparent Kd (MS2 coat protein [1]; no ligand): 14.4 nM | apparent Kd (MS2 coat protein [1]; ligand present: theophylline): 182 nM

CGGUUUGUGAUGGAUACCAGCAGAGAAAACGUUUAUCCUAACAUGAGGAUCACCCAUGUAUGCCCUUGGCAGCUGUUGUGGGCUG
apparent Kd (MS2 coat protein [1]; no ligand): 44.7 nM | apparent Kd (MS2 coat protein [1]; ligand present: theophylline): 45.6 nM

CUCUGGUGCUGAGUGAGUGUCGUGACUGAUACCAGAUGCCUUUACAUCCCUUGGCAGCAGUACAUGAGGAUCACCCAUGUAUUCC
apparent Kd (MS2 coat protein [1]; no ligand): 22.1 nM | apparent Kd (MS2 coat protein [1]; ligand present: theophylline): 182 nM

CUCUUCCGGAAGGAUACCAGCUACAUGAGGAUCACCCAUGUAGGAGCGGGUUUCUAAUGUAGCCCUUGGCAGCCUUAGCCCGUCG
apparent Kd (MS2 coat protein [1]; no ligand): 17.6 nM | apparent Kd (MS2 coat protein [1]; ligand present: theophylline): 60.7 nM

CUUGUCGUAACUGAUACCAGUGUACUGACAUGAGGAUCACCCAUGUUGGGUUUUGUUGUACACCCUUGGCAGCAGAAUCGAUAAG
apparent Kd (MS2 coat protein [1]; no ligand): 73.8 nM | apparent Kd (MS2 coat protein [1]; ligand present: theophylline): 121 nM

UCCUAGCGACAGAAGGUAGGCAAGAGACGCCCUCAACGACAUGAGGAUCACCCAUGUGGGACCACUAAGGAUAUGUAUGCCGAC
apparent Kd (MS2 coat protein [2]; [3]): 84.6 nM | apparent Kd (MS2 coat protein [2]; [4]): 66.5 nM

UCGAACUAACAAGGAUAUACGCGGGUCGAAACGGUAGAAGGUGUCAACGGUAUCUCACAUGAGGAUCACCCAUGUCGGCAGGGA
apparent Kd (MS2 coat protein [2]; [3]): 135 nM | apparent Kd (MS2 coat protein [2]; [4]): 103 nM

UCGGUACAUGAGGAUCACCCAUGUCGUCACAGAGCAGGAUAUUCAGGCUUCAGAGGUCGCGAAGAAGGGCUGGUGC
apparent Kd (MS2 coat protein [2]; [5]): 11.9 nM | apparent Kd (MS2 coat protein [2]; [6]): 9.02 nM

UCUCACAUGAGGAUCACCCAUGUUAAGGCCCGAGGACCGGUACGGCCGCCACUCGUUGGAAGCCGGUAACGUACGAAUCUUCCGU
apparent Kd (MS2 coat protein [2]; designed as: ON switch for tryptophan, no ligand): 17.9 nM | apparent Kd (MS2 coat protein [2]; ligand present: tryptophan, designed as: ON switch for tryptophan): 24 nM

UCUCGGUAAGGAUAUAAAGCGACUCACAUGAGGAUCACCCAUGUUGUCGUCGUGGGCACAUUAGAAGGUACCAUUC
apparent Kd (MS2 coat protein [2]; [3]): 7.06 nM | apparent Kd (MS2 coat protein [2]; [4]): 6.3 nM

UGACGUGGUAAGAAGGCAAGAGCAGGGCAGGAUUGAGGAUAUUACGGACAGACAUGAGGAUCACCCAUGUAGAGCCAUAACCGG
apparent Kd (MS2 coat protein [2]; [5]): 8.55 nM | apparent Kd (MS2 coat protein [2]; [6]): 7.89 nM

UGAGAUAACGCAGGAUAUCAUGCGGCAGUGUAGUGAGAAGGGCGAAUGCAAGGGUCAGACAUGAGGAUCACCCAUGUUCAUAGC
apparent Kd (MS2 coat protein [2]; [3]): 17.2 nM | apparent Kd (MS2 coat protein [2]; [4]): 12.5 nM

UGAGCAUCCCAGAAGGAUAUAUGGUCGUAAACAUGAGGAUCACCCAUGUUCCAUUUAGGACUCAAAUAGAAGGUCUCGGGCCAGAC
apparent Kd (MS2 coat protein [2]; [5]): 13.6 nM | apparent Kd (MS2 coat protein [2]; [6]): 11.7 nM

UGCCAACAUGAGGAUCACCCAUGUCAGGAUAUCCGGGAGCACUUCAGUAGAAUCCGCUGGAGAAGGGACAUAGG
apparent Kd (MS2 coat protein [2]; [3]): 24.3 nM | apparent Kd (MS2 coat protein [2]; [4]): 21.7 nM

UGCGAUGAACCUGAUACCAGAUGUAUUUGCUCCUCGGACAACAUGAGGAUCACCCAUGUCAUCCCUUGGCAGCAGGAGCGAAAGC
apparent Kd (MS2 coat protein [2]; designed as: OFF switch for theophylline, no ligand): 11.9 nM | apparent Kd (MS2 coat protein [2]; ligand present: theophylline, designed as: OFF switch for theophylline): 44.1 nM

UGCUAAAGUGAGAAGGGUGGACCACUCAUCGAGUAUGACACAUGAGGAUCACCCAUGUACGCUCCACAGGAUAUCAAAUUGAGG
apparent Kd (MS2 coat protein [2]; [5]): 156 nM | apparent Kd (MS2 coat protein [2]; [6]): 28.8 nM

UGGAAGAUUGAAGGAUAUCCGGUCAAUUAAUAUGGAGAAGGUCAAUAUAUGGACAUGAGGAUCACCCAUGUAGAGUCAACUCGA
apparent Kd (MS2 coat protein [2]; [5]): 38.5 nM | apparent Kd (MS2 coat protein [2]; [6]): 26.8 nM

UGGCACAAGUUAGGAUAUAGCACUUCUGUAAAGCUAGAAGGAACGUUGCACAUGAGGAUCACCCAUGUCAGUAAUUGAUAUGUA
apparent Kd (MS2 coat protein [2]; [3]): 10.1 nM | apparent Kd (MS2 coat protein [2]; [4]): 12.6 nM

UGGUUAACAUGACAUGAGGAUCACCCAUGUCUUGGAAUUACAAGAAGGAAGGACACAGGUAGACCUUAGGAUAUUGUGACUUGA
apparent Kd (MS2 coat protein [2]; [5]): 24.6 nM | apparent Kd (MS2 coat protein [2]; [6]): 11.6 nM

UGUCCCACGCAAGUACAUGAGGAUCACCCAUGUCUGAACCAGAGAAGGAGAGUUAUACUGGAAAUCUAGGAUAUCUGACAGACU
apparent Kd (MS2 coat protein [2]; [3]): 43.3 nM | apparent Kd (MS2 coat protein [2]; [4]): 50.5 nM

UUAGAUCGUGUCAGGAUAUCGGACCGGCCCGCCUCCGAGAAGGGACAUGAGGAUCACCCAUGUCACGGUCCAUU
apparent Kd (MS2 coat protein [2]; [3]): 7.73 nM | apparent Kd (MS2 coat protein [2]; [4]): 7.84 nM

UUAGUAACCACAGGAUAUGCGGACGGGUGAAGGGCAGAAGGGUGGGAGUGCACAUGAGGAUCACCCAUGUAACACGCCAUAUUU
apparent Kd (MS2 coat protein [2]; [5]): 17.7 nM | apparent Kd (MS2 coat protein [2]; [6]): 8.65 nM

UUAUGUGACGAGGAUAUGAAAAGGAGUGGUGAAUCAGAAGGCGUAACAUGAGGAUCACCCAUGUCAGUGGGCCU
apparent Kd (MS2 coat protein [2]; [3]): 49.6 nM | apparent Kd (MS2 coat protein [2]; [4]): 71.3 nM

UUCACGGGCACGGCCGCCACUAACCAACAUGAGGAUCACCCAUGUGUAUUGGACGACCUCUUUGCUAGGACCGGGUGUAUGGUUC
apparent Kd (MS2 coat protein [2]; designed as: OFF switch for tryptophan, no ligand): 24.8 nM | apparent Kd (MS2 coat protein [2]; ligand present: tryptophan, designed as: OFF switch for tryptophan): 30.5 nM

UUGAACAUGAGGAUCACCCAUGUGGAUGAUACCAGCUAAAACAUAAGCCCUUGGCAGCAUUAAAAUGAAAUAUCGAAAAGGAAAG
apparent Kd (MS2 coat protein [2]; designed as: ON switch for theophylline, no ligand): 143 nM | apparent Kd (MS2 coat protein [2]; ligand present: theophylline, designed as: ON switch for theophylline): 54.9 nM

UUUAUACAUGAGGAUCACCCAUGUGAGGAUAUAAAGGCGGACACUGCUGUCGAUCGCUUUAGAAGGCACUGGAU
apparent Kd (MS2 coat protein [2]; [3]): 15.8 nM | apparent Kd (MS2 coat protein [2]; [4]): 20 nM
